Assay results as given in ChEMBL document CHEMBL5579886, “Selective Degradation of MLK3 by a Novel CEP1347-VHL-02 PROTAC Compound Limits the Oncogenic Potential of TNBC” (J Med Chem, 2024).
Calls of active or inactive are those of the source. No cut-off for these calls is given here.

What was measured:
[1] = target: T1, von Hippel-Lindau disease tumor suppressor/Mitogen-activated protein kinase kinase kinase 10 (Homo sapiens) (UniProt Q02779+P40337); assay: PROTAC activity at IAP/MLK2 in human MCF7 cells assessed as protein degradation at 1 uM incubated for 24 hrs by immunoblot analysis; assay type: cell-based
T1 sequence (P40337 whole entry, looked up): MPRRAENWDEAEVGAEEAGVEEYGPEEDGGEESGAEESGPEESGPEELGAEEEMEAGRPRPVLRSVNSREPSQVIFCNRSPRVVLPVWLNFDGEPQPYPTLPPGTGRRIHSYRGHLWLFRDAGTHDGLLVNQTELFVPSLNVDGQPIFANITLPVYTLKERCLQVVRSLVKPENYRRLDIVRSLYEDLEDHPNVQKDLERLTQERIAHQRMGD
T1 sequence (Q02779 whole entry, looked up): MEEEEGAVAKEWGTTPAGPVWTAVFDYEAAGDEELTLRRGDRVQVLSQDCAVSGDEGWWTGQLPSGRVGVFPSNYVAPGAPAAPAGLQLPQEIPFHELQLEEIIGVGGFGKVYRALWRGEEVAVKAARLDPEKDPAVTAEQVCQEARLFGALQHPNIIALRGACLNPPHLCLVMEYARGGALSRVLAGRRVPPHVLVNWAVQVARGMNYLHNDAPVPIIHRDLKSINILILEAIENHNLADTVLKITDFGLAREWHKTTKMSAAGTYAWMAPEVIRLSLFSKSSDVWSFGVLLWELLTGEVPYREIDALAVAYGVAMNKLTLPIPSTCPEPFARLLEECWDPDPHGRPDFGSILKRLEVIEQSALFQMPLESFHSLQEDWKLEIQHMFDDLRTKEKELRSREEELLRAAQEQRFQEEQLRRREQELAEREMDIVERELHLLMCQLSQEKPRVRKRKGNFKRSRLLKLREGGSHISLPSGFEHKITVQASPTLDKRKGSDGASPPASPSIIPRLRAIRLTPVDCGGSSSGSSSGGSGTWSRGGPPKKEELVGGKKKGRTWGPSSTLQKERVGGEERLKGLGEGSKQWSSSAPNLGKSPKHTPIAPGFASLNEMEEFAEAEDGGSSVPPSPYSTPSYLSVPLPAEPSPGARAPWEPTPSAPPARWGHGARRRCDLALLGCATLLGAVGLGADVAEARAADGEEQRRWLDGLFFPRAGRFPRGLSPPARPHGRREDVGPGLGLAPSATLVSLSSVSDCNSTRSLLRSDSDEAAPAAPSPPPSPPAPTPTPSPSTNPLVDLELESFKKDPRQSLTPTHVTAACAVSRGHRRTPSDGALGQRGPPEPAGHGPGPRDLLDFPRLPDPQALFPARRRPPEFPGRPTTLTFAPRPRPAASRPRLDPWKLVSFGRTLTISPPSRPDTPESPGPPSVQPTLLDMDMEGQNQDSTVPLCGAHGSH
Procedure, shortened: (§1)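 Endogenous MLK1, MLK2 or MLK4 levels in MCF-7 and MDA-MB-468 cells. Cells were grown in high-glucose DMEM with 10% FBS, seeded at 100 000 cells/well and treated the next day for 24 h, with DMSO as control. Lysis was in RIPA with protease inhibitor, followed by 10% SDS-PAGE, nitrocellulose transfer and ECL immunoblot with GAPDH or β-actin as loading control.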

[2] = target: von Hippel-Lindau disease tumor suppressor/Mitogen-activated protein kinase kinase kinase 21 (Homo sapiens) (UniProt P40337+Q5TCX8); assay: PROTAC activity at VHL/MLK4 in human MCF7 cells assessed as protein degradation at 1 uM incubated for 24 hrs by immunoblot analysis; assay type: cell-based; procedure, shortened: as §1
Sequence of von Hippel-Lindau disease tumor suppressor/Mitogen-activated protein kinase kinase kinase 21 (Homo sapiens) (P40337 whole entry, looked up): as the sequence (P40337 whole entry, looked up) above
Sequence of von Hippel-Lindau disease tumor suppressor/Mitogen-activated protein kinase kinase kinase 21 (Homo sapiens) (Q5TCX8 whole entry, looked up): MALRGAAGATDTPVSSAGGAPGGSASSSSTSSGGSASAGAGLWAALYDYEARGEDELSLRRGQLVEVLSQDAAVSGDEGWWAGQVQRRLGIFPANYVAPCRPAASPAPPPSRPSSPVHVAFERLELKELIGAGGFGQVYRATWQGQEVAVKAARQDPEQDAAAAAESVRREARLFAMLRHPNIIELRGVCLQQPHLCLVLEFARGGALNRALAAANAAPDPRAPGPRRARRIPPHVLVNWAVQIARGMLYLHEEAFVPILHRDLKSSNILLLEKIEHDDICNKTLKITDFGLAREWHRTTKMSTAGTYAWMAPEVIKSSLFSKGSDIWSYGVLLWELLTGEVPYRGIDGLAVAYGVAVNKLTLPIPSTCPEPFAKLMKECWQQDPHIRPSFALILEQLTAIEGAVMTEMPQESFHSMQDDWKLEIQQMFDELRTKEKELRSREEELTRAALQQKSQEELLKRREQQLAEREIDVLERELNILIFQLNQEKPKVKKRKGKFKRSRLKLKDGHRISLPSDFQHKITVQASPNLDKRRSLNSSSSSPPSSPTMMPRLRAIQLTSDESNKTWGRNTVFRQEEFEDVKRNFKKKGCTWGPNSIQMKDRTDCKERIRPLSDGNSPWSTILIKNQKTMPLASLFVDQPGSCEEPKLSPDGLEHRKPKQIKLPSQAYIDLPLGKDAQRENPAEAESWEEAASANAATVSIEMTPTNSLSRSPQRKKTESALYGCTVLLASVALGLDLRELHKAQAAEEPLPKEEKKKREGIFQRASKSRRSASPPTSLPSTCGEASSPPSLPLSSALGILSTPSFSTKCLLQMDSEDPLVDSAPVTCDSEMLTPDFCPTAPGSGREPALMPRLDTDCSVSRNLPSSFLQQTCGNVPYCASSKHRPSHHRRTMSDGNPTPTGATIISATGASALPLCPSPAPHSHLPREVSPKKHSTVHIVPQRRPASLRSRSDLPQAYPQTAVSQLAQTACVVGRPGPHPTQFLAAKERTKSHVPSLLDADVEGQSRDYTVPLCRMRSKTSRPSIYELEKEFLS

[3] = target: T2, von Hippel-Lindau disease tumor suppressor/Mitogen-activated protein kinase kinase kinase 11 (Homo sapiens, UniProt Q16584+P40337); assay: PROTAC activity at VHL/DOX-inducible MLK3 (unknown origin) overexpressed in human HCC1806 cells assessed as protein degradation at 0.25 uM incubated for 24 hrs by immunoblot analysis; assay type: cell-based
Target sequence in this assay (P40337 whole entry, looked up): as the sequence (P40337 whole entry, looked up) above
Target sequence in this assay (Q16584 whole entry, looked up): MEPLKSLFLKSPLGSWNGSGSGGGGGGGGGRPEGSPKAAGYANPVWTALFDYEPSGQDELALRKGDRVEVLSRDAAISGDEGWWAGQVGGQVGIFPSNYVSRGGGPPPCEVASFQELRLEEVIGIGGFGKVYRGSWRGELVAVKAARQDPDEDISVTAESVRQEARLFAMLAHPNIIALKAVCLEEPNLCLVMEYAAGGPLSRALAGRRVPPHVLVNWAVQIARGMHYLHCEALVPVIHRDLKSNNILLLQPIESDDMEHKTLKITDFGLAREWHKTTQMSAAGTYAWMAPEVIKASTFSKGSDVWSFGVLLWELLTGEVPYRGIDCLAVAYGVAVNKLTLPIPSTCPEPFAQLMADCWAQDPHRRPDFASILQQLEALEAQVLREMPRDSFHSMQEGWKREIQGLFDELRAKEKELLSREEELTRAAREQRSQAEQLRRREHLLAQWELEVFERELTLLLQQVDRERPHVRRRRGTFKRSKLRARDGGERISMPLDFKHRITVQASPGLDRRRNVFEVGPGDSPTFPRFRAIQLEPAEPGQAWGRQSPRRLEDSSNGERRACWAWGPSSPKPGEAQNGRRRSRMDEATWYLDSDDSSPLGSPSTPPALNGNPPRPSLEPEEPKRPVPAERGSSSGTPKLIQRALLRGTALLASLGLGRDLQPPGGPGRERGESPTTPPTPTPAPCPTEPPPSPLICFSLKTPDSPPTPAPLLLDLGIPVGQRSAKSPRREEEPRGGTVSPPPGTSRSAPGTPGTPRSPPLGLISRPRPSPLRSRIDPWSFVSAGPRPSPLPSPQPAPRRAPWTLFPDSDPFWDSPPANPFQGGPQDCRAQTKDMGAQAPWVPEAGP

[4] = target: T2, von Hippel-Lindau disease tumor suppressor/Mitogen-activated protein kinase kinase kinase 11; assay: PROTAC activity at VHL/MLK3 in human MDA-MB-468 cells assessed as protein degradation at 1 uM measured after 24 hrs by immunoblot analysis; assay type: cell-based
Procedure, shortened: (§2)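 MCF-7 and MDA-MB-468 cells were treated for 24 h across 0.1–5 μM, with DMSO as control. MLK3 was immunoblotted and quantified as percent remaining versus concentration, from which DC50 and Dmax were derived.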
Target sequence in this assay (P40337 whole entry, looked up): as the sequence (P40337 whole entry, looked up) above
Target sequence in this assay (Q16584 whole entry, looked up): as the sequence (Q16584 whole entry, looked up) above

[5] = target: T2, von Hippel-Lindau disease tumor suppressor/Mitogen-activated protein kinase kinase kinase 11; assay: PROTAC activity at VHL/MLK3 in carfilzomib-treated human MCF7 cells assessed as protein degradation at 1 uM measured after 7 hrs by immunoblot analysis; assay type: cell-based
Procedure, shortened: (§3)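 MCF-7 and MDA-MB-468 cells were seeded at 100 000/well. The next day they were pretreated with 1 μM carfilzomib for 1 h, then treated with 1 μM PROTAC for 7 h, with DMSO as control. Endogenous MLK3 was measured by immunoblot of RIPA lysates.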
Target sequence in this assay (P40337 whole entry, looked up): as the sequence (P40337 whole entry, looked up) above
Target sequence in this assay (Q16584 whole entry, looked up): as the sequence (Q16584 whole entry, looked up) above

MCF7 [6] = assay: Inhibition of colony formation in human MCF7 cells harboring siMLK3 by crystal violet staining based analysis; assay type: functional, cell-based
Procedure, shortened: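 MCF-7 or MDA-MB-468 seeded at 10 000 cells/well, transfected next day with MAP3K11 SMARTpool siRNA or nontargeting control siRNA; crystal violet staining 7 days after transfection. Knockdown confirmed by immunoblot.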

[7] = target: T2, von Hippel-Lindau disease tumor suppressor/Mitogen-activated protein kinase kinase kinase 11; assay: PROTAC activity at VHL/MLK3 in human MDA-MB-468 cells assessed as protein degradation at 0.1 to 5 uM measured after 24 hrs by Western blot analysis relative to control; assay type: cell-based; details: dose 0.1-5 µM
Procedure, shortened: (§4)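 Endogenous MLK3: cells seeded at 100 000/well, treated next day for 24 h with PROTAC at 0.1–5 μM, DMSO control; immunoblot with GAPDH or β-actin loading control. Remaining MLK3 percentage plotted against concentration to derive DC50 and Dmax.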
Target sequence in this assay (P40337 whole entry, looked up): as the sequence (P40337 whole entry, looked up) above
Target sequence in this assay (Q16584 whole entry, looked up): as the sequence (Q16584 whole entry, looked up) above

MCF7 [8] = assay: Growth inhibition of human MCF7 cell spheroids in low-attachment surface at 1 uM incubated for 10 days; assay type: functional, cell-based; details: time 10.0 day
Procedure, shortened: (§5)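 Cells grown 10 days in low-attachment surface plates in medium containing 1 μM PROTAC or DMSO; spheroid growth assessed.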

[9] = target: T2, von Hippel-Lindau disease tumor suppressor/Mitogen-activated protein kinase kinase kinase 11; assay: PROTAC activity at VHL/MLK3 in human MDA-MB-468 cells assessed as protein degradation measured after 24 hrs by Western blot analysis; assay type: cell-based; procedure, shortened: as §4
Target sequence in this assay (Q16584 whole entry): as the sequence (Q16584 whole entry, looked up) above
Target sequence in this assay (P40337 whole entry): as the sequence (P40337 whole entry, looked up) above

[10] = target: T1, von Hippel-Lindau disease tumor suppressor/Mitogen-activated protein kinase kinase kinase 10 (Homo sapiens); assay: PROTAC activity at VHL/MLK2 in human MCF7 cells assessed as protein degradation at 1 uM incubated for 24 hrs by immunoblot analysis; assay type: cell-based; procedure, shortened: as §1
MCF7 [11] = assay: Inhibition of colony formation in human MCF7 cells at 1 uM incubated for 15 days by crystal violet staining based analysis; assay type: functional, cell-based; details: time 15.0 day
Procedure, shortened: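 5000 cells per 6 cm plate in triplicate with 1 μM PROTAC or DMSO, medium changed every 5 days; colonies stained with crystal violet after 14–15 days. Three independent experiments, mean ± SD, unpaired t-test against control.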

MCF7 [12] = assay: Growth inhibition of human MCF7 cell spheroids in hydrogel at 1 uM incubated for 10 days; assay type: functional, cell-based; details: time 10.0 day
Procedure, shortened: (§6)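 4000 cells plated on top of hydrogels and grown 10 days with 1 μM PROTAC or DMSO; spheroid formation and size scored.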

MDA-MB-468 [13] = assay: Growth inhibition of human MDA-MB-468 cell spheroids in low-attachment surface at 1 uM incubated for 10 days; assay type: functional, cell-based; details: time 10.0 day; procedure, shortened: as §5
MCF7 [14] = assay: Inhibition of cell migration in human MCF7 cells at 1 uM incubated for 24 hrs by transwell assay; assay type: functional, cell-based
Procedure, shortened: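 Boyden inserts, 8 μm pores: 200 000 cells in serum-free DMEM with 1 μM PROTAC or DMSO, 20% FBS DMEM below as chemoattractant, 24 h at 37 °C, 5% CO2. Migrated cells fixed, crystal violet stained and counted by image analysis; at least three repeats.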

[15] = target: T2, von Hippel-Lindau disease tumor suppressor/Mitogen-activated protein kinase kinase kinase 11; assay: PROTAC activity at VHL/MLK3 in carfilzomib-treated human MDA-MB-468 cells assessed as protein degradation at 1 uM measured after 7 hrs by immunoblot analysis; assay type: cell-based; procedure, shortened: as §3
Target sequence in this assay (P40337 whole entry, looked up): as above
Target sequence in this assay (Q16584 whole entry, looked up): as the sequence (Q16584 whole entry, looked up) above

[16] = target: T2, von Hippel-Lindau disease tumor suppressor/Mitogen-activated protein kinase kinase kinase 11; assay: PROTAC activity at VHL/DOX-inducible MLK3 (unknown origin) overexpressed in human HCC1806 cells assessed as protein degradation at 0.5 uM measured after 2 hrs by immunoblot analysis relative to control; assay type: cell-based
Procedure, shortened: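 HCC1806 cells with DOX-inducible MLK3 were induced with 1 μg/mL DOX for 24 h, then treated at 0.5 μM for times from 2 to 24 h, with DMSO as control. MLK3 was measured by immunoblot of RIPA lysates with ECL detection.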
Target sequence in this assay (P40337 whole entry, looked up): as the sequence (P40337 whole entry, looked up) above
Target sequence in this assay (Q16584 whole entry, looked up): as the sequence (Q16584 whole entry, looked up) above

[17] = target: T2, von Hippel-Lindau disease tumor suppressor/Mitogen-activated protein kinase kinase kinase 11; assay: PROTAC activity at VHL/MLK3 in human MCF7 cells assessed as half life of protein degradation at 1 uM by Western blot analysis; assay type: cell-based
Procedure, shortened: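 Endogenous MLK3: cells seeded at 100 000/well, treated next day with 1 μM PROTAC for 4–48 h, DMSO control; immunoblot with GAPDH or β-actin loading control. Remaining MLK3 quantified over time and t1/2 derived.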

[18] = target: T2, von Hippel-Lindau disease tumor suppressor/Mitogen-activated protein kinase kinase kinase 11; assay: PROTAC activity at VHL/MLK3 in human MCF7 cells assessed as protein degradation at 1 uM measured after 24 hrs by immunoblot analysis; assay type: cell-based; procedure, shortened: as §2
[19] = target: von Hippel-Lindau disease tumor suppressor/Mitogen-activated protein kinase kinase kinase 9 (Homo sapiens) (UniProt P80192+P40337); assay: PROTAC activity at IAP/MLK1 in human MDA-MB-468 cells assessed as protein degradation at 1 uM incubated for 24 hrs by immunoblot analysis; assay type: cell-based; procedure, shortened: as §1
MDA-MB-468 [20] = assay: Induction of cell cycle arrest at G2/M phase in human MDA-MB-468 cells at 1 uM measured after 48 hrs by PI staining based flow cytometry; assay type: functional
Procedure, shortened: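 Cells seeded at 50 000/well, exposed to 1 μM PROTAC or DMSO for 48 h, trypsinized, fixed in ice-cold methanol and held at –20 °C; next day stained with PI/RNase solution and read by flow cytometry. Two independent experiments.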

MDA-MB-468 [21] = assay: Growth inhibition of human MDA-MB-468 cell spheroids in hydrogel at 1 uM incubated for 10 days; assay type: functional, cell-based; details: time 10.0 day; procedure, shortened: as §6

How did the Activity [1] turn out when `CCSCc1ccc2c(c1)c1c3c(c4c5cc(CSCC)ccc5n5c4c1n2[C@H]1C[C@](O)(C(=O)NCCOCCOCCOCC(=O)N[C@H](C(=O)N2C[C@H](O)C[C@H]2C(=O)N[C@@H](C)c2ccc(-c4scnc4C)cc2)C(C)(C)C)[C@]5(C)O1)CNC3=O` was run?
Its Activity is “inactive”.

And the Activity [2]?
The Activity was “inactive”.

And the Activity [3]?
The Activity was “Active”.

What about the Activity [4] of the same compound?
Its Activity is “Active”.

What about the Activity [5] of the same compound?
Its Activity is “inactive”.

And the inhibition (MCF7 [6])?
The inhibition was “inactive”.

And the Emax [7]?
The Emax was 63%.

And the “growth inhibition (GI)” value (MCF7 [8])?
Its value is “inactive”.

And the DC50 [9]?
The DC50 was 300 nM.

What about the Activity [10] of the same compound?
Its Activity is “inactive”.

What about the inhibition (MCF7 [11]) of the same compound?
Its inhibition is “inactive”.

And the “growth inhibition (GI)” value (MCF7 [12])?
Its value is “inactive”.

What about the “growth inhibition (GI)” value (MDA-MB-468 [13]) of the same compound?
Its value is “Active”.

What about the inhibition (MCF7 [14]) of the same compound?
The inhibition was “inactive”.

What about the Activity [15] of the same compound?
The Activity was “inactive”.

And the Activity [16]?
Its Activity is 100%.

What about the T1/2 [17] of the same compound?
Its T1/2 is 2.5 h.

And the Activity [18]?
Its Activity is “Active”.

And the Activity [19]?
Its Activity is “inactive”.

What about the Activity (MDA-MB-468 [20]) of the same compound?
Its Activity is “Active”.

And the “growth inhibition (GI)” value (MDA-MB-468 [21])?
The value was “Active”.
